Format in all cases: cell-based
Assay [1] relates to GT1-1. Nature of the assay: Inhibition of prazosin uptake at transport-P transporter protein in mouse GT1-1 cells at 100 uM relative to desipramine.
Assay [2] has as its system GT1-1. The assay can be described thus: Activation of [3H]prazosin uptake at transport-P transporter protein in mouse GT1-1 cells at 1 uM relative to control. The procedure, abridged:
(§1)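 GT1-1 GnRH neurones grown in DMEM/Ham's F-12 (1:1) with 10% FBS, plated on poly-D-lysine/laminin-coated wells and used after 2–4 days in culture. Intact cells washed, then incubated 60 min at 37 °C with tracer [³H]prazosin 2 × 10^-10 M plus test compound. Plates iced, washed at 0 °C, solubilised in SDS/NaOH. Radioactivity counted by scintillation and normalised to protein (BCA). Result given as % activation of tracer uptake.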

The subject of assay [3] is GT1-1. The assay can be described thus: Activation of [3H]prazosin uptake at transport-P transporter protein in mouse GT1-1 cells at 10 uM relative to control. The method in brief:
as §1

The subject of assay [4] is GT1-1. Nature of the assay: Activation of [3H]prazosin uptake at transport-P transporter protein in mouse GT1-1 cells at 100 uM relative to control. The procedure, abridged: as §1
Assay [5] can be described thus: Inhibition of prazosin uptake at transport-P transporter protein in mouse GT1-1 cells. The method in brief:
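GT1-1 GnRH neurones were grown on poly-D-lysine/laminin and uptake was run on intact cells after 2–4 days. Incubation was 60 min at 37 °C in DMEM/25 mM Hepes/0.5 mM ascorbate, pH 7.4, with [³H]prazosin 2 × 10^-10 M, unlabelled prazosin 10^-6 M and test compound. Cell-associated radioactivity was normalised to protein. IC50 was taken from concentration–response curves, in triplicate, with each experiment done twice.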

Regarding `Nc1nc(N2CCN(C(=O)c3ccco3)CC2)nc2cc3c(cc12)OCCO3`, the inhibition in the assay on GT1-1 [1] was 42%. Moreover, the Activity in the assay with GT1-1 [2] is 0%; in the assay on GT1-1 [3] it was 74%; with GT1-1 [4], 163%.

`COc1cc2nc(N3CCC(C)CC3)nc(N)c2cc1OC`: the inhibition with GT1-1 [1] came out at 85%. For the same compound, the Activity in the assay with GT1-1 [2] is 0%; in the assay with GT1-1 [3] it was 13%; in the assay with GT1-1 [4], 0%.

`CNc1nc(N2CCN(C(=O)c3ccco3)CC2)nc2cc(OC)c(OC)cc12` registered an inhibition in the assay with GT1-1 [1] of 0%. The results for the Activity in the assay on GT1-1 [2], in the assay with GT1-1 [3] and in the assay with GT1-1 [4] were 0%, 55% and 229%, respectively.

For `COc1cc2nc(N3CCN(c4ccccc4)CC3)nc(N)c2cc1OC`, in assay [5], the IC50 was 5.2 µM. Also, in the assay with GT1-1 [1], the inhibition is 93%. Also, the Activity with GT1-1 [2] was 0%; in the assay on GT1-1 [3], 13%; with GT1-1 [4] it was 0%.

With `COc1cc2nc(N3CCN(C(=O)c4ccco4)CC3)nc(N3CCOCC3)c2cc1OC`, in assay [5], inhibition was half-maximal at 81 µM (IC50). This compound had an inhibition in the assay on GT1-1 [1] of 61%. The Activity with GT1-1 [2], in the assay on GT1-1 [3] and in the assay on GT1-1 [4] was 0% throughout.

`COc1cc2nc(N3CCN(C(=O)OCc4ccccc4)CC3)nc(N)c2cc1OC` showed an inhibition with GT1-1 [1] of 75%. The Activity was found to be 0% with GT1-1 [2], 6% with GT1-1 [3] and 0% in the assay with GT1-1 [4].

`COc1cc2cnc(N3CCN(C(=O)c4ccco4)CC3)nc2cc1OC` had an inhibition with GT1-1 [1] of 5%. The Activity with GT1-1 [2], in the assay with GT1-1 [3] and in the assay on GT1-1 [4] was 0% each time.

As for `COc1cc2nc(N3CCN(C(=O)c4cccs4)CC3)nc(N)c2cc1OC`, the Activity with GT1-1 [2] amounted to 57%; in the assay on GT1-1 [3], 161%.

Compound `COc1cc2nc(N3CCN(C(C)=O)CC3)nc(N)c2cc1OC` returned an inhibition with GT1-1 [1] of 37%. For the same compound, the Activity in the assay with GT1-1 [2] was 0%; with GT1-1 [3], 0%; in the assay with GT1-1 [4] it was 61%.

Regarding `COc1cc2nc(NCc3ccco3)nc(N)c2cc1OC`, the inhibition with GT1-1 [1] was determined as 71%. The results for the Activity with GT1-1 [2], in the assay with GT1-1 [3] and in the assay with GT1-1 [4] were 26%, 43% and 0%, respectively.

Compound `CCN(CC)c1nc(N2CCN(C(=O)c3ccco3)CC2)nc2cc(OC)c(OC)cc12` registered an IC50 in assay [5] of 80 µM. In the assay with GT1-1 [1], the inhibition was 55%. In addition, the Activity in the assay with GT1-1 [2], with GT1-1 [3] and in the assay on GT1-1 [4] was 0% each time.

`COc1cc2nc(N3CCN(C(=O)c4ccco4)CC3)nc(N)c2cc1OC` gave an Activity with GT1-1 [2] of 127%.

Compound `COc1cc2nc(N3CCCN(C(=O)c4ccco4)CC3)nc(N)c2cc1OC` displayed an inhibition with GT1-1 [1] of 82%. Further, the Activity in the assay with GT1-1 [2] was 0%; in the assay with GT1-1 [3], 31%; in the assay on GT1-1 [4], 0%.

`COc1cc2nc(N3CCN(C(=O)C4CCCO4)CC3)nc(N)c2cc1OC` (racemic): in the assay on GT1-1 [1], the inhibition is 41%. Further, the Activity was found to be 0% with GT1-1 [2], 0% in the assay with GT1-1 [3] and 38% in the assay on GT1-1 [4].

Consider `Nc1nc(N2CCN(C(=O)c3ccccc3)CC2)nc2ccccc12`, for which the inhibition in the assay on GT1-1 [1] was 73%. The Activity in the assay on GT1-1 [2], with GT1-1 [3] and in the assay on GT1-1 [4] was 0% in each case.

In assay [5], `c1ccc(OCCCN2CCCC2)cc1` returned an IC50 of 0.46 µM.

In the case of `Nc1nc(N2CCN(C(=O)c3ccco3)CC2)nc2ccccc12`, the inhibition with GT1-1 [1] was determined as 64%. In addition, the Activity was determined as 0% in the assay with GT1-1 [2], 0% in the assay with GT1-1 [3] and 22% with GT1-1 [4].

In the assay with GT1-1 [1], `COc1cc2nc(N3CCN(C(=O)c4ccco4)CC3)nc(NC(C)=O)c2cc1OC` had an inhibition of 0%. The Activity in the assay on GT1-1 [2] is 0%; with GT1-1 [3], 35%; in the assay with GT1-1 [4], 206%.

For `COc1cc2nc(N3CCN(C(=O)c4ccccc4)CC3)nc(N)c2cc1OC`, the inhibition in the assay with GT1-1 [1] was 63%. Besides, the Activity was found to be 0% with GT1-1 [2], 40% with GT1-1 [3] and 47% in the assay with GT1-1 [4].

Take `c1cc2c(cc1OCCCCCN1CCCC1)CCCC2`: inhibition in assay [5] was half-maximal at 0.19 µM (IC50).

Regarding `COc1cc2nc(N3CCN(C(=O)c4ccco4)CC3)nc(NCc3ccccc3)c2cc1OC`, the midpoint of inhibition in assay [5], the IC50, lay at 5.4 µM. In addition, the inhibition in the assay with GT1-1 [1] was found to be 69%. Further, the Activity with GT1-1 [2], with GT1-1 [3] and with GT1-1 [4] was 0% each time.

On to `COc1cc2nc(N3CCN(C(=O)c4ccco4)CC3)nc(O)c2cc1OC`, for which the inhibition in the assay with GT1-1 [1] was determined as 0%. Moreover, the Activity in the assay on GT1-1 [2], in the assay on GT1-1 [3] and with GT1-1 [4] was 0% in each case.

Consider `COc1cc2nc(NCCN3CCCCC3)nc(N)c2cc1OC`, for which, in the assay with GT1-1 [1], the inhibition amounted to 52%. Besides, the Activity was 13% in the assay on GT1-1 [2], 29% in the assay on GT1-1 [3] and 37% in the assay with GT1-1 [4].

The compound `COc1cc2nc(N3CCN(C(=O)c4ccco4)CC3)nc(Nc3ccccc3)c2cc1OC` had an IC50 in assay [5] of 4.5 µM. Also, the inhibition with GT1-1 [1] is 80%. Moreover, the Activity with GT1-1 [2], with GT1-1 [3] and in the assay with GT1-1 [4] was 0% each time.

As for `COc1cc2nc(N3CCN(C(=O)C(F)(F)F)CC3)nc(N)c2cc1OC`, in the assay with GT1-1 [1], the inhibition turned out to be 31%. For the same compound, the Activity with GT1-1 [2] was found to be 0%; with GT1-1 [3] it was 0%; in the assay with GT1-1 [4] it was 26%.

By inhibition is commonly meant the change of the read-out against control, counted positive when it falls. Low values mean little suppression, high ones strong suppression. Usually IC50 stands for the point on the concentration scale where inhibition reaches its midpoint. A higher IC50 goes with a need for much substance.

The values above are taken from ChEMBL document CHEMBL1155872, “Molecular features of the prazosin molecule required for activation of Transport-P” (Bioorg Med Chem, 2008).
